Bioassay records: PubChem, several laboratories
This is one part of a sample in which hits are shown more often than they occur.
ABCG2 block: ABCG2 efflux pump inhibitors, primary screen, multiplex with ABCB1, IgMXP3 cells, flow cytometry. Broad substrate specificity ATP-binding cassette transporter ABCG2 (Homo sapiens), Q9UNQ0. JC-1 efflux. inhibition, % at 6.6 µM. hit rate 0.1% among 190,000. AID 1325, 2008;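 active = inhibition above 80%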;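 note: 0% = DMSO and 100% = nicardipine control wells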
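material = IgMXP3 (ABCG2) plus far-red-tagged CCRF-Adr (ABCB1) cells | amount = 3 million cells/mL, equal mix of both lines | also added = JC-1 transporter substrate | dosing = one concentration, 6.6 µM final | schedule = 10 min at 25 °C | measured by = flow cytometric JC-1 green MFI at 530 nm | read-out basis = percent efflux inhibition, scaled nicardipine 100% to DMSO 0%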
PKD1 inh: inhibitors of human PKD1 kinase, biochemical, fluorescence polarization | PKD1 kinase fluorescence polarization assay | AID 797, 2007 | inhibition, % (concentration not given with the values) | hit rate 0.056% among 200,000 | Serine/threonine-protein kinase D1 (Homo sapiens), Q15139
Target sequence (Q15139 whole entry, looked up): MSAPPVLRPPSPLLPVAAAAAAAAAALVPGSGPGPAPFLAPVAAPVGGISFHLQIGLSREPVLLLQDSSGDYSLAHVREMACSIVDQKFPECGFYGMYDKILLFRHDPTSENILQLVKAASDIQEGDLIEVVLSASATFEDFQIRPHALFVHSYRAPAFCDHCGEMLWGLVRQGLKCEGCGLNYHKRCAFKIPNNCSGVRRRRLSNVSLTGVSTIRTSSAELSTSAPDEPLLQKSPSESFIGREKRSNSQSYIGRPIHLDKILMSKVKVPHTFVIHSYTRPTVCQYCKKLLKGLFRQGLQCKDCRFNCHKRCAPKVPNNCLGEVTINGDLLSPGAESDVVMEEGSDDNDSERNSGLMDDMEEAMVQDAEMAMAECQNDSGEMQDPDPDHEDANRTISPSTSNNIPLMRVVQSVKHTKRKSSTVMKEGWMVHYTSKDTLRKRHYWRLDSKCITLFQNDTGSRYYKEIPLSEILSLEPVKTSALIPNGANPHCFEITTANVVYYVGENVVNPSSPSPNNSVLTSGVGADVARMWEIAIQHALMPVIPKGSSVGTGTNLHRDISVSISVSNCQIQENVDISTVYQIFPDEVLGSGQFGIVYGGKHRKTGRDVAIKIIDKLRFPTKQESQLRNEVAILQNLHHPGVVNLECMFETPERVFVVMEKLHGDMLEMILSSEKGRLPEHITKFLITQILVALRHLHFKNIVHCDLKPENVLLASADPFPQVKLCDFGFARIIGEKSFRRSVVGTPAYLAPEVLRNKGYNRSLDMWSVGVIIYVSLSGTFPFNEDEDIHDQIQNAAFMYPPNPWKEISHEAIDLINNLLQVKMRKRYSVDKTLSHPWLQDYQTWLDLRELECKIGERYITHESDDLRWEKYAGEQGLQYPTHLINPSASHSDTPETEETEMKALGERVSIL
Avidin fluor: green autofluorescence of compounds with avidin beads – biophysical, 488/530 nm, flow cytometry, artefact control, profiling panel; compound fluorescence 488/530 nm; stronger effect = higher value; fluorescence (KMESF) at 10 µM; hit rate 0.38% among 220,000; AID 1775, 2009; in the data active = fluorescence above about 47
L major viab: Leishmania major promastigote growth inhibition, primary screen; Leishmania major promastigotes, resazurin fluorescence viability; inhibition, % at 10 µM; hit rate 9% among 200,000;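 note: promastigotes grown with compound for 44 hours at 28 °C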
ABCB1 inh: ABCB1 efflux pump inhibitors, primary screen, cell-based, multiplex, flow cytometry, ABCG2 counter-screen; inhibition, % at 6.6 µM; ATP-dependent translocase ABCB1 (Homo sapiens), P08183; CCRF-Adr cells, JC-1 efflux; hit rate 0.067% among 190,000; in the data active = inhibition above about 40%;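 note: 0% = vehicle and 100% = reference inhibitor; higher value means more JC-1 retained so stronger ABCB1 efflux block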
GSH bead fluor: compound fluorescence on glutathione beads, profiling panel, artefact control, biophysical, 488/530 nm, flow cytometry; GSH beads flow cytometry, compound fluorescence 488/530 nm; stronger effect = higher value; fluorescence (KMESF) at 10 µM; hit rate 0.25% among 190,000; AID 1776, 2009; in the data active = fluorescence above about 89;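 note: glutathione beads carrying GST-tagged Bcl family fusion proteins plus one bare bead set; values are compound well signal with DMSO vehicle wells as background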
An asterisk follows results filed as active; nt = no result given. Cut-off read from the data, not from the text of the source, unless noted: active = inhibition above about 50%; inactive = the rest.

SMILES | ABCG2 block | PKD1 inh | Avidin fluor | L major viab | ABCB1 inh | GSH bead fluor
CCCCC(NC(=O)c1ccccc1)C(=O)OCC(=O)N1c2ccccc2Sc2ccccc21 (centres undefined) | 8 | -9 | 23 | 75* | 3 | 54
CC(=O)Oc1cc2c(cc1Cl)C(c1cccs1)CC1(CC(C)(C)NC(=S)N1)O2 (centres undefined) | 0 | -4 | 10 | 34 | 1 | 10
COc1cc(-c2nc(-c3ccccc3)c(-c3ccc(F)cc3)[nH]2)cc2c1OCO2 | 2 | -4 | 11 | 17 | 0 | 11
CCC(=O)Nc1ccc(NC(=S)NC(=O)/C=C/c2ccccc2)cc1 | 0 | -6 | 13 | 81* | 0 | 2
CC1CC(C)CN(C(=O)Cn2cc(C=O)c3ccccc32)C1 (centres undefined) | 2 | 1 | 7 | 5 | 0 | 12
COc1cc(-c2nc(-c3ccc4c(c3)-c3ccccc3S4(=O)=O)c(-c3ccccc3)[nH]2)cc(OC)c1O | 26 | 11 | 7 | 91* | 0 | 12
COCCNC(=O)/C(C#N)=C\c1ccc(CNS(=O)(=O)c2ccc(C)cc2)o1 | 0 | -2 | 11 | -4 | 0 | 18
Cc1ccc2cc(C=C(C#N)C#N)c(N3CCCCC3)nc2c1 | 13 | -2 | 22 | 99* | 0 | 22
CC(=O)C1C(c2ccc(F)cc2)C2C(C)=NN=C2CC1(C)O (centres undefined) | 0 | 5 | 6 | -3 | 0 | 9
CC1(C)CC(=O)C=C(NCCN2CCN(C(=S)NC3CCCCC3)CC2)C1 | nt | nt | 6 | nt | nt | nt
O=C(CSc1nc2ccccc2[nH]1)c1ccc2c(c1)OCO2 | 5 | -6 | 13 | 4 | 0 | 29
CCOc1ccccc1OCCCOc1ccc(C)cc1Br | -2 | 6 | 9 | 2 | 0 | 34
CN(C)C(=O)Nc1ccccc1 | nt | nt | 5 | nt | nt | nt
CC1=NOC(=O)/C1=C/c1ccc(O)cc1 | 0 | -6 | 8 | 12 | 0 | 9
CC(C)CC(NS(=O)(=O)c1ccc2c(c1)oc(=O)n2C)C(=O)N1CC=C(c2ccccc2)CC1 (centres undefined) | 0 | 3 | 5 | 86* | 1 | 22
CSc1ccc(CN2CCN(Cc3ccc([N+](=O)[O-])cc3)CC2)cc1 | 0 | -5 | 11 | 91* | 0 | 12
O=C(O)c1cc(N2C(=O)C3C4C=CC(C4)C3C2=O)ccc1N1CCOCC1 (centres undefined) | 6 | -3 | 13 | -4 | 1 | 15
Cc1ccc2nc(Cl)c(/C=N/Nc3nc(C)cc(C)n3)c(=O)n2c1 | 32 | 0 | 8 | 57* | 1 | 7
c1ccc(-c2nc(N3CCNCC3)nc3ccccc23)cc1 | -1 | -8 | 2 | 100* | 0 | 41
Cc1ccc(NC(=S)NC(C)CCc2ccccc2)cc1C (centres undefined) | 17 | -6 | 11 | 90* | -1 | 25
CC(=O)Nc1ccc(/C=C2\Sc3ccccc3C2=O)cc1 | nt | nt | 12 | nt | nt | nt
O=C(CCCCCCCC(=O)c1ccccc1)c1ccccc1 | -1 | -1 | 8 | -7 | 0 | 9
CN(C)CCOC(=O)NCC12CC3CC(CC(C3)C1)C2 | nt | nt | 8 | nt | nt | nt
COCc1cc(=O)n2[nH]c(-c3cccc(Br)c3)cc2n1 | 5 | 0 | 7 | 100* | 0 | 16
CCOC(=O)c1ccc(N/C=C/C(=O)C(C)(C)C)cc1 | 3 | -16 | 14 | -1 | 0 | 17
Cc1ccc2nc(N(CCCN(C)C)C(=O)c3sc4ccccc4c3Cl)sc2c1 | 1 | 2 | 14 | 56* | 0 | 20
